Experimental data reported in PMC12046972 (ChemMedChem, 2025).

Experiments:
SHIP1 [1] = molecular target: T1, SHIP1 (Homo sapiens, UniProt Q92835); assay: malachite green assay for phosphatase activity, SHIP1; format: biochemical; conditions: described in words; for selectivity between SHIP1 and SHIP2: malachite green assay at 1 mM; for Inhibition of SHIP1: malachite green assay, compounds evaluated at 1 mM
T1 sequence (Q92835 1-1189): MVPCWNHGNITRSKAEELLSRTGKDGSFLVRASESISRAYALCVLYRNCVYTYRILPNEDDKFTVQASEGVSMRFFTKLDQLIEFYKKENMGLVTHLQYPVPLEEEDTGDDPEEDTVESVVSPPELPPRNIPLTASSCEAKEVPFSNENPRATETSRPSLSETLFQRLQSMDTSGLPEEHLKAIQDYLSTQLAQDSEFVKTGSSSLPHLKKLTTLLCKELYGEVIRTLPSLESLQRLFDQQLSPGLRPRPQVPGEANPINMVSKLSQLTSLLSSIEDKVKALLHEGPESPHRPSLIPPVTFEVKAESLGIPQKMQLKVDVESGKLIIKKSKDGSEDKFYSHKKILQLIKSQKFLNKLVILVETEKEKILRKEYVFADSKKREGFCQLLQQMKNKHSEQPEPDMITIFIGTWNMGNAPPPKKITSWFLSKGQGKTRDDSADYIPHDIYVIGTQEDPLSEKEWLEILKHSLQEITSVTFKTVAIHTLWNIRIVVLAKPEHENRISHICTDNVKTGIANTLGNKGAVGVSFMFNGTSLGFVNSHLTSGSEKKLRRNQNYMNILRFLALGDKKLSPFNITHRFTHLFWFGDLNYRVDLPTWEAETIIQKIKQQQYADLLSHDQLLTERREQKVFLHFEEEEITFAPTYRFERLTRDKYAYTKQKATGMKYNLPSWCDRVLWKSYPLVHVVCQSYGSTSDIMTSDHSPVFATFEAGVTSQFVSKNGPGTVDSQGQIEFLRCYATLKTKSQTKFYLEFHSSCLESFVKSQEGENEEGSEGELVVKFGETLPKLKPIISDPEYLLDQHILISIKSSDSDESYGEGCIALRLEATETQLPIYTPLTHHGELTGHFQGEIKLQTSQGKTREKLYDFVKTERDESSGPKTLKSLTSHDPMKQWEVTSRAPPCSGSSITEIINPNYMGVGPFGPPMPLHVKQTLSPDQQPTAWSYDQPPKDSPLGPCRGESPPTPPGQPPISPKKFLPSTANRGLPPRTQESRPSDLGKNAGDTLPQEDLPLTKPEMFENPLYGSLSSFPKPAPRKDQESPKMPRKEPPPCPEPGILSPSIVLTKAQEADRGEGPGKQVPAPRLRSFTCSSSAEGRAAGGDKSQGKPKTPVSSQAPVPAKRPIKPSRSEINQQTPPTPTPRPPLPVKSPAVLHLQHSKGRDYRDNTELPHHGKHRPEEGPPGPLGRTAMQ
In short: (§1)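 Phosphate released from C8-PI(3,4,5)P3 (short-chain substrate used to avoid micelles) measured by malachite green colorimetric readout. Reactions contained only SHIP enzyme, buffer and substrate, with no surfactant. Test compounds were tested at 1 mM from DMSO/buffer mixtures. Values are means of at least 3 measurements, with standard deviation.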

SHIP2 [2] = molecular target: T2, SHIP2 (Homo sapiens, UniProt O15357); assay: malachite green assay for phosphatase activity, SHIP2; format: biochemical; conditions: compounds evaluated at 1 mM, described in words
T2 sequence (O15357 1-1258): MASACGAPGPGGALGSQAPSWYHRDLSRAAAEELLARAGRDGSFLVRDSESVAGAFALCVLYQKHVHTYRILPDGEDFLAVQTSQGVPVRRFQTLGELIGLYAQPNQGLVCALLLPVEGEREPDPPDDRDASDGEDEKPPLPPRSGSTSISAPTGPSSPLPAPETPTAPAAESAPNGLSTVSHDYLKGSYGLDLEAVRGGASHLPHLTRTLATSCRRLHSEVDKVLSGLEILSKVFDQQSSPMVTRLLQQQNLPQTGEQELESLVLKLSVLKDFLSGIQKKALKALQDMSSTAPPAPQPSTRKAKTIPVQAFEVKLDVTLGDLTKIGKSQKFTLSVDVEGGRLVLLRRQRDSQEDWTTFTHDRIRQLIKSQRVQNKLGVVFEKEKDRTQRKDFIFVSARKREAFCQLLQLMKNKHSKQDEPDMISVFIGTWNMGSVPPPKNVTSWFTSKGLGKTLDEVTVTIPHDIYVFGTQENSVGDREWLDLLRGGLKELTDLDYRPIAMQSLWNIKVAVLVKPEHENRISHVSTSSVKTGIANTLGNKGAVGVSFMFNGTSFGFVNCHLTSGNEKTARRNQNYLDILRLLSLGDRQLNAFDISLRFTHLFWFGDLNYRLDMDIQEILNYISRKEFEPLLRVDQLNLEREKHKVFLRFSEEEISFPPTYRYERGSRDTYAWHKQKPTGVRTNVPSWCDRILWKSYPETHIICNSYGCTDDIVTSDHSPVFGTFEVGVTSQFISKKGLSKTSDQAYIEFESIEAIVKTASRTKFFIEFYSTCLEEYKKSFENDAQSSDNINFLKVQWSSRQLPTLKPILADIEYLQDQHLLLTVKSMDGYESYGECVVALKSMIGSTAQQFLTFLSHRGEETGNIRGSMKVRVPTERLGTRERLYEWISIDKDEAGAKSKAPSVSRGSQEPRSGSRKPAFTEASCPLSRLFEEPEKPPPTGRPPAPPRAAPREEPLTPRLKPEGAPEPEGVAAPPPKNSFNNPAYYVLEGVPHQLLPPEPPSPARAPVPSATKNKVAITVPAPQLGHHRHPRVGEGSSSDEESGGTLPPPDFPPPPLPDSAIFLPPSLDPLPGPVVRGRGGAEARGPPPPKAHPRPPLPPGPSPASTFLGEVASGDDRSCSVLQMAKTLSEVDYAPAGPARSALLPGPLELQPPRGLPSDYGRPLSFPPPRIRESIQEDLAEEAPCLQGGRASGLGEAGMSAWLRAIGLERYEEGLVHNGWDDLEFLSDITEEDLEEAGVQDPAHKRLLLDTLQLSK
In short: as §1

SHIP1 [3] = molecular target: T1, SHIP1; assay: fluorescence polarization; format: biochemical; conditions: general statement in the docking discussion
SHIP1 [4] = molecular target: T1, SHIP1; conditions: read-out: IC50 for SHIP1; cited from earlier work
SHIP2 [5] = molecular target: T2, SHIP2; conditions: ref 19a; cited from earlier work
mice = conditions: treatment of mice; cited from earlier work
microglial cell lines = conditions: a number of microglial cell lines; cited from earlier work
solubility in DMSO = conditions: in words
solubility in water = format: physicochemical; conditions: in words

Row | SMILES | Inhibition of SHIP1 (SHIP1 [1]) | Inhibition of SHIP2 (SHIP2 [2]) | solubility in water (solubility in water) | also measured
1 | CC(C)CCC[C@@H](C)[C@H]1CC[C@H]2[C@@H]3CCC4C[C@H](N)CC[C@]4(C)[C@H]3CC[C@]12C.Cl (stereo partly drawn) [Compound 1, 3α-Aminocholestane Hydrochloride] | significant activity | significant activity |  | selectivity between SHIP1 and SHIP2 (SHIP1 [1]): more selectivity for SHIP1; selectivity between the two SHIP paralogs (SHIP1 [3]): some selectivity for SHIP1; IC50 (SHIP1 [4]): ~10 µM; selective for SHIP1 over SHIP2 (SHIP2 [5]): at least 4 fold; in vivo bioactivity (mice): in vivo bioactivity comparable to genetic phenotypes observed in SHIP knockout mice; microglial phagocytosis of dead neurons (microglial cell lines): much less effective; solubility in DMSO (solubility in DMSO): insoluble in DMSO; solubility in DMSO (solubility in DMSO; listed as 3AC): nearly insoluble in DMSO
2 | CC(C)CCCC(C)C1CCC2C3CCC4CC(N)CCC4(C)C3CCC12C.Cl (stereo not shown) [Compound 11] | significant activity | significant activity |  | 
3 | CC(C)CCC[C@@H](C)[C@H]1CC[C@H]2[C@@H]3CC[C@H]4C[C@H](NS(C)(=O)=O)CC[C@]4(C)[C@H]3CC[C@]12C [Compound 12] | inactive | inactive |  | 
4 | CC(=O)NC1CCC2(C)C(CCC3C2CCC2(C)C(C(C)CCCC(C)C)CCC32)C1 (stereo not shown) [Compound 13] | inactive | inactive |  | 
5 | CC(C)CCC[C@@H](C)[C@H]1CC[C@H]2[C@@H]3CC[C@H]4C[C@H](N(C)C)CC[C@]4(C)[C@H]3CC[C@]12C [Compound 15] | active | significantly less effect |  | selectivity between SHIP1 and SHIP2 (SHIP1 [1]): selective inhibition of SHIP1
6 | CC(C)CCCC(C)C1CCC2C3CCC4CC(O)C(N)CC4(C)C3CCC12C (stereo not shown) [Compound 37] | significant inhibition of SHIP1 |  | insoluble in water | 
7 | CC(C)CCC[C@@H](C)[C@H]1CC[C@H]2[C@@H]3CC[C@H]4CC(N)C(N)C[C@]4(C)[C@H]3CC[C@]12C (stereo partly shown) [Compound 45] |  |  | insoluble in water | 
8 | CC(C)CCC[C@@H](C)[C@H]1CC[C@H]2[C@@H]3CC[C@H]4C[C@@H](N)[C@H](N)C[C@]4(C)[C@H]3CC[C@]12C [Compound 47] | least effective inhibitors | least effective inhibitors | insoluble in water | 
